Here are results for 22 compounds from PMC3824626 (Bioorganic & medicinal chemistry letters, 2013).

“Also recorded” adds a separate entry of the source.

A short description of data set [1]: kinetic aqueous solubility. In kind it is physicochemical. The conditions noted are these: aqueous/DMSO solubility compared with other analogs. The procedure, abridged:
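Kinetic aqueous solubility in PBS buffer, pH 7.4. It was measured by chemiluminescent nitrogen detection (CLND) at an outside laboratory and in-house by UV-Vis detection.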

The next data set concerns the target BLM helicase (Homo sapiens, UniProt P54132). As to the kind of experiment: gel-based BLM DNA unwinding assay. Type of data set: biochemical. The conditions noted are these: for IC50 (BLM): gel-based BLM DNA unwinding assay.
For data set [2], the system named is sister chromatid exchanges. As to conditions: cited from earlier work.
Another data set concerns BLM-positive cells. As to conditions: cited from earlier work.
Data set [3] deals with PSNF5 cells (BLM-complemented GM08505-derived BS cells). As to the kind of experiment: sister chromatid exchange frequency in BLM-complemented cells. Type of data set: cell-based, human. The conditions noted are these: cells expressing BLM (PSNF5).
In another data set the target is BLM (Homo sapiens, UniProt P54132). As to the kind of experiment: fluorescence polarization analysis of BLM binding to single-stranded DNA.
A further data set addresses WRN (Homo sapiens, UniProt Q14191). As to the kind of experiment: gel-based DNA unwinding assay, WRN. In kind it is biochemical. As to conditions: from gel-based IC50 values.
The subject of data set [4] is PSNG13 cells (BLM-defective GM08505-derived BS cells). As to the kind of experiment: sister chromatid exchange frequency in BLM-defective cells. Type of data set: cell-based, human. The conditions noted are these: cells lacking BLM (PSNG13).
The target of another data set is BLM ATPase activity (Homo sapiens, UniProt P54132). As to the kind of experiment: BLM ATPase kinetic analysis. In kind it is biochemical. The essentials: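 Michaelis–Menten analysis of BLM ATPase activity with and without test compound, replotted as a Lineweaver–Burk double-reciprocal plot. Each point is the mean ± SD of quadruplicate determinations, and the data shown represent three independent experiments.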

In the next data set the test system is WRN helicase. As to conditions: cited from earlier work.

BLM helicase, sequence (P54132 whole entry): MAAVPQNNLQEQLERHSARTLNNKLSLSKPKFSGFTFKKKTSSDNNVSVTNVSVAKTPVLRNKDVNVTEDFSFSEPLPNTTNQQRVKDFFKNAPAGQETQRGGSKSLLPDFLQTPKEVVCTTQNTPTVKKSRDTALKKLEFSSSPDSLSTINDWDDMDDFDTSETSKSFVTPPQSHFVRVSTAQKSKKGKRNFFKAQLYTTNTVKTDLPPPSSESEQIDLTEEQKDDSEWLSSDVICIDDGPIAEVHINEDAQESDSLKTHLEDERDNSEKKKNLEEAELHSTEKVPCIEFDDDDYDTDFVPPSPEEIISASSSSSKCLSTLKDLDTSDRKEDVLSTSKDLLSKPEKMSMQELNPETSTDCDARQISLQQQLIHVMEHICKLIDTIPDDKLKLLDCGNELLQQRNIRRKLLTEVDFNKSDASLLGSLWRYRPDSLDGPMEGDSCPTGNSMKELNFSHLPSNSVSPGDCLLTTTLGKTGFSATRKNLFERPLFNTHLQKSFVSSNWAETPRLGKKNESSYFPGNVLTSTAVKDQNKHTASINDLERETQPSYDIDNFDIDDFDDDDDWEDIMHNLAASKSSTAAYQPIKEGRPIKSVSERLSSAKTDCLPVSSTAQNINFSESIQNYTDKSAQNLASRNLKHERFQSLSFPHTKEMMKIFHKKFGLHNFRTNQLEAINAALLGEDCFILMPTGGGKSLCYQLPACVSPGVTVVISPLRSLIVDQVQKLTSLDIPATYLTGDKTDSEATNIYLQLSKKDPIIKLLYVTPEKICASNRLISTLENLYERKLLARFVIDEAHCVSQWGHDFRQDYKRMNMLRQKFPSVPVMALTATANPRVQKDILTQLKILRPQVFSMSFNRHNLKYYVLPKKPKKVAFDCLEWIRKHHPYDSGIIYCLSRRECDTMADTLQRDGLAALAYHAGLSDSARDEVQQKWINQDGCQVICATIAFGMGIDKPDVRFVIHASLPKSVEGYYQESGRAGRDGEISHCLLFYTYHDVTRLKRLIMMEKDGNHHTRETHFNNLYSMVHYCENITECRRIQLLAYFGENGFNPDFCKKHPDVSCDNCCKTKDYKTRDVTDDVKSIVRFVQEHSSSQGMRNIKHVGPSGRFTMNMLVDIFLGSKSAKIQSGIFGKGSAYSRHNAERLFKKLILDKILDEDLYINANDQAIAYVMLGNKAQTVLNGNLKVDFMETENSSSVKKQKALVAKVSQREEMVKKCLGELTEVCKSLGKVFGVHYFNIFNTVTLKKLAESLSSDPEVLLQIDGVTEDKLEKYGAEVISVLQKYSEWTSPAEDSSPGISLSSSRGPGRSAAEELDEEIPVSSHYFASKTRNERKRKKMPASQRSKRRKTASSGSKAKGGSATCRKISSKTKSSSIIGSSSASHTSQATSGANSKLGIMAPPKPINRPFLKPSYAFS
BLM ATPase activity, sequence (P54132 whole entry): as above
BLM, sequence (P54132 whole entry): as above
WRN, sequence (Q14191 whole entry): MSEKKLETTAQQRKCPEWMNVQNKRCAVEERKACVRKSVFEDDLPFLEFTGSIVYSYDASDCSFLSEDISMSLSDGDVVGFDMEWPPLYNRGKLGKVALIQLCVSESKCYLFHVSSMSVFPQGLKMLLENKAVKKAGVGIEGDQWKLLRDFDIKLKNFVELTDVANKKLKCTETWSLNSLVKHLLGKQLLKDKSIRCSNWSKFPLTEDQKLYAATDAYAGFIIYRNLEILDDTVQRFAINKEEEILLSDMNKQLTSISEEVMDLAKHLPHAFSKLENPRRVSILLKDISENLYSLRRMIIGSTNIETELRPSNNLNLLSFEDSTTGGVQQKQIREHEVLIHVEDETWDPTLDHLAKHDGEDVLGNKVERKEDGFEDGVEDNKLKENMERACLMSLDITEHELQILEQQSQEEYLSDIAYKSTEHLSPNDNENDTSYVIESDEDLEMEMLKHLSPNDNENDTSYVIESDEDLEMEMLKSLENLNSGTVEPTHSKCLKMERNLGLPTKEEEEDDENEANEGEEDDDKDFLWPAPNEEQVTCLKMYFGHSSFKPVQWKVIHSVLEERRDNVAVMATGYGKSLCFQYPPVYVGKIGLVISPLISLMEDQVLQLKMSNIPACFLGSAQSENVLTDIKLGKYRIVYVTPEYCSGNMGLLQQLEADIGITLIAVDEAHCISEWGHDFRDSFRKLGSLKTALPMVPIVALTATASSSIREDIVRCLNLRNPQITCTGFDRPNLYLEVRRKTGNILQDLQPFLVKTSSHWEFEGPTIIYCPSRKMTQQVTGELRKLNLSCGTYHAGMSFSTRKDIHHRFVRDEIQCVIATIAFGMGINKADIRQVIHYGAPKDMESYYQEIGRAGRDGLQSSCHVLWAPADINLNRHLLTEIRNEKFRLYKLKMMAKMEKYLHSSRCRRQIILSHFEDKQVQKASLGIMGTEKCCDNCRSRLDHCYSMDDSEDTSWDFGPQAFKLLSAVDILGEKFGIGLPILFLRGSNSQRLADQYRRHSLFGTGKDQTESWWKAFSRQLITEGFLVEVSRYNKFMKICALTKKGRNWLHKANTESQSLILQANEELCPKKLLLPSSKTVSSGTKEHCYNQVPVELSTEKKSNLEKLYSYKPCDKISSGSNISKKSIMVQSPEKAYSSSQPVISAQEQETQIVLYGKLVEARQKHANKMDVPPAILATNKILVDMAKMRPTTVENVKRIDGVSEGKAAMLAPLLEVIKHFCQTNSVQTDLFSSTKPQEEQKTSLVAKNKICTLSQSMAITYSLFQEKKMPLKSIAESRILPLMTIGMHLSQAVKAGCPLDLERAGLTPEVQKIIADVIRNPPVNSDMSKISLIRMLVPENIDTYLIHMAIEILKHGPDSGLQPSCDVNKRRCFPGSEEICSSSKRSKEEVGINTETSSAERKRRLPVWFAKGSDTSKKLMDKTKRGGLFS

`N#Cc1cc(NC(=O)Nc2nnc(-c3ccncc3)s2)ccc1Br` [Compound 23]: the “solubility (in words)” value in [1] is “noticeably diminished aqueous/DMSO solubility”.
With `O=S(=O)(Cc1ccc(Cl)c(Cl)c1)Nc1nnc(-c2ccncc2)s1` [Compound 7e], the “IC50 (BLM)” value on BLM helicase was “weakly active or inactive”.
In the case of `N#Cc1ccc(NC(=O)Nc2nnc(-c3ccncc3)s2)cc1Br` [Compound 24], the “solubility (in words)” value in [1] is recorded as “noticeably diminished aqueous/DMSO solubility”.
On to `O=C(Nc1ccc(-n2ccnc2)c(F)c1)Nc1nnc(-c2ccncc2)s1` [Compound 35], for which the “IC50 (BLM)” value on BLM helicase is recorded as “good activity”.
As to `O=C(Cc1ccc2ccccc2c1)Nc1nnc(-c2ccncc2)s1` [Compound 7c], the “IC50 (BLM)” value on BLM helicase was “weakly active or inactive”.
Consider `CN(C(=O)Nc1ccc2ccccc2c1)c1nnc(-c2ccncc2)s1` [Compound 7h], for which the “IC50 (BLM)” value on BLM helicase is reported as “complete loss of activity”.
On to `N#Cc1cc(NC(=O)Nc2nnc(-c3ccncc3)s2)ccc1-c1ccc[nH]1` [Compound 36], for which the “IC50 (BLM)” value against BLM helicase is “good activity”.
Regarding `O=C(Nc1ccc(F)c(C(F)(F)F)c1)Nc1nnc(-c2ccncc2)s1` [ML216], the “induction of sister chromatid exchanges” value in data set [2] is “induce sister chromatid exchanges”. For the same compound, in the data set on BLM-positive cells, the antiproliferative activity entry is recorded as “selective antiproliferative activity in BLM-positive cells”.
With `O=c1c(Nc2ccc(Cl)c(Cl)c2)c(Nc2nnc(-c3ccncc3)s2)c1=O` [Compound 7g], the “solubility (in words)” value in [1] is on record as “not improved over (1)”.
As to `O=C(Nc1ccc(Cl)cc1)Nc1nnc(-c2ccncc2)s1` [Compound 8], the “IC50 (BLM)” value on BLM helicase is “drastic loss in activity”.
Regarding `N#Cc1cc(NC(=O)Nc2nnc(-c3ccncc3)s2)ccc1Cl` [Compound 10], the “solubility (in words)” value in data set [1] was “noticeably diminished aqueous/DMSO solubility; also recorded: diminished solubility compared with 33”. Also, the “improvement in potency when 3-Cl is replaced with cyano” value on BLM helicase (relative to compound 1, BLM gel-based IC50) was determined as 4 fold.
`N#Cc1cc(NC(=O)Nc2nnc(-c3ccncc3)s2)ccc1-c1cn[nH]c1` [Compound 33]: the “induction of SCEs” value in [3] was “significant and dose-dependent induction of SCEs”. In addition, on BLM, the “displacement of DNA binding to BLM versus related DNA helicases” value is “selective displacement of DNA binding to BLM over related DNA helicases” and the “inhibition of BLM binding to single-stranded DNA” value was “dose-dependent inhibition”. Besides, the “selectivity for BLM over WRN” value at WRN is “greater than 6 fold”. Besides, the “induction of SCEs” value in [4] is “no further increase in SCEs”. The “IC50 (BLM)” value against BLM helicase is recorded as “comparable activity to the probe compound”. The “mode of BLM inhibition” value on BLM ATPase activity (Lineweaver-Burk double reciprocal plot) is “non-ATP competitive BLM inhibitor”. In addition, the “effect on apparent Km of BLM ATPase activity” value at BLM ATPase activity (single-stranded oligonucleotide as DNA effector) is given as “does not affect the apparent Km value”.
For the compound `O=C(Nc1ccc(Cl)c(Cl)c1)Nc1ncc(-c2ccncc2)s1` [Compound 6c], the “IC50 (BLM)” value against BLM helicase is “completely inactive”.
Turning to `N=C(Nc1ccc(Cl)c(Cl)c1)Nc1nnc(-c2ccncc2)s1` [Compound 7b], on BLM helicase, the “IC50 (BLM)” value is “weakly active or inactive”.
Regarding `O=C(Nc1nnc(-c2ccncc2)s1)Oc1ccc2ccccc2c1` [Compound 7d], on BLM helicase, the “IC50 (BLM)” value was “weakly active or inactive”.
In the case of `O=C(Nc1ccc(Cl)c(Cl)c1)Nc1nnc(-c2ccncc2)o1` [Compound 6d], the “IC50 (BLM)” value against BLM helicase is “loss of activity”.
`O=C(Nc1ccccc1)Nc1nnc(-c2ccncc2)s1` [Compound 9]: the “IC50 (BLM)” value against BLM helicase was “drastic loss in activity”.
Same read-out and setting: then `O=C(Nc1ccc(Cl)c(Cl)c1)Nc1ccc(-c2ccncc2)s1` [Compound 6a], with “loss of activity”.
Turning to `CCCOCN1C(=O)C=CC1=O` [NSC19630], the WRN helicase inhibition entry with WRN helicase was “small molecule inhibitor of WRN helicase”.
Turning to `O=C(Nc1ccc(Cl)c(Cl)c1)Nc1nnc(-c2ccccc2)s1` [Compound 4a], the “IC50 (BLM)” value at BLM helicase is recorded as “inactivity”.
Same read-out and setting: then `N#C/N=C(/Nc1ccc(F)c(C(F)(F)F)c1)Nc1nnc(-c2ccncc2)s1` [Compound 7f], with “weakly active or inactive”.
Consider `O=C(Nc1ccc(Cl)c(Cl)c1)Nc1nnc(-c2ccccn2)s1` [Compound 4b], for which the “IC50 (BLM)” value at BLM helicase is given as “inactivity”.
